Reference: PMC4791037 (Environmental science & technology, 2015)

How the values were obtained:
[1] = system: Chinese hamster ovary (CHO) cell line AS52, clone 11-4-8; experiment: CHO cell chronic cytotoxicity assay; format: cell-based; conditions: mean bootstrap value, calculated as (LC50)^−1(10^3); CHO cells, 72 h
[2] = CHO cell chronic cytotoxicity assay; format: cell-based, Chinese hamster; conditions: Chinese hamster, CHO cells, line AS52, clone 11-4-8
[3] = system: genomic DNA damage in Chinese hamster ovary (CHO) cell line AS52, clone 11-4-8; experiment: Single cell gel electrophoresis; format: cell-based; conditions: CHO cells, 4 h; for GTI (±SE), genotoxicity index: mean bootstrap value, calculated as (50%TDNA)^−1(10^3)
Summary of the method: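 CHO AS52 clone 11-4-8 cells (Ham's F12, 5% FBS, 37 °C, 5% CO2) exposed to test compound, then run in microplate comet assay. %Tail DNA scored only over concentrations with viability >70%. Microgel means were averaged per concentration and tested by one-way ANOVA with Holm-Sidak versus control (P ≤ 0.05). 50% Tail DNA concentration came from regression. Bootstrap replicates gave GTI values (1/M).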

| SMILES | CTI (±SE), cytotoxicity index [1] [M⁻¹] | CC50 at 72 h [2] [µM] | GTI (±SE), genotoxicity index [3] [M⁻¹] | genotoxicity (result in words) ([3]; SCGE assay) |
| --- | --- | --- | --- | --- |
| O=CC(Br)(Br)Br [TBAL, tribromoacetaldehyde] | 279.8 ± 4.8 | 3.58 | 3.00 ± 0.03 | – |
| O=CCBr [BAL, bromoacetaldehyde] | 64.6 ± 3.5 | – | 2.68 ± 0.11 | – |
| O=CC(Cl)Br (stereo not shown) [BCAL, bromochloroacetaldehyde] | 207.4 ± 11.0 | – | 1.61 ± 0.21 | – |
| O=CC(Br)Br [DBAL, dibromoacetaldehyde] | 207.5 ± 2.1 | – | 9.11 ± 0.60 | – |
| O=CC(Cl)(Cl)Cl [TCAL, trichloroacetaldehyde] | 0.94 ± 0.03 | – | – | not genotoxic |
| O=CC(Cl)(Br)Br [DBCAL, dibromochloroacetaldehyde] | 200.2 ± 1.4 | – | 6.99 ± 0.28 | – |
| O=CC(Cl)Cl [DCAL, dichloroacetaldehyde] | 35.7 ± 0.8 | – | 1.26 ± 0.03 | – |
| O=CC(Cl)(Cl)Br [BDCAL, bromodichloroacetaldehyde] | 51.1 ± 4.3 | – | 2.24 ± 0.05 | – |
| O=CCI [IAL, iodoacetaldehyde] | 170.4 ± 7.3 | – | 0.96 ± 0.03 | – |
